T cell modulator – modulators of CD8 T cell-vesicle binding, primary screen, mouse 2C CD8+ T cells, flow cytometry. 2C CD8+ T cell-vesicle binding; stronger effect = lower value. 0.068% of 330,000 active. response (vesicle binding), % at 7 µM;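 active = response, share of CD8 T cells binding vesicles, and their 90th percentile fluorescence all below set limits, cut at about 80% in these data, passing the limit was not always enough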;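 also: values below 100% mean blocked vesicle binding to the CD8+ T cells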
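System: murine 2C transgenic CD8+ T lymphocytes; also added: QL9-loaded Drosophila micro-vesicles; times: binding 1.5 h at 37 °C; measured by: flow cytometry, PE anti-B7-1 (FL2) versus Alexa647 anti-CD8 (FL8), PFA-fixed; control set: Peptide-free naked vesicles (low) and QL9 vesicles with 0.7% DMSO vehicle (high)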
S1P3 antag – S1P3 receptor antagonists, primary screen, cell-based | Sphingosine 1-phosphate receptor 3 (Homo sapiens), Q99500 | CHO S1P3 NFAT-BLA reporter, FRET fluorescence, antagonist mode | inhibition, % at 4.98 µM | 0.27% of 170,000 active;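 active = inhibition above the plate cutoff, the mean inhibition of test wells on that plate plus 3 SD, cut at about 28% in these data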;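 also: cells challenged with S1P at its EC80 of 0.8 µM; blue over green emission ratio from cleaved BLA substrate after 4 h stimulation; 0% = S1P-stimulated wells and 100% = unstimulated DMSO-only wells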
Target sequence (Q99500 whole entry, looked up): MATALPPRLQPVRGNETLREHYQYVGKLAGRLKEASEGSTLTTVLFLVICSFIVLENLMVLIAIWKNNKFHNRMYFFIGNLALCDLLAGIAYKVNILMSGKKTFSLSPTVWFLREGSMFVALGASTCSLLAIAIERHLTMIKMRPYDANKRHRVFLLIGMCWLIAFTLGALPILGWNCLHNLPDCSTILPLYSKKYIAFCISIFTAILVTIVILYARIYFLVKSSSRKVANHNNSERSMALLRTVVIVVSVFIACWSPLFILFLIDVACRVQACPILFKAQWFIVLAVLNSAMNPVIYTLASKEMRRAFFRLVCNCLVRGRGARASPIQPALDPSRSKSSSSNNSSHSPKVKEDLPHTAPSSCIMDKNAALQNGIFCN
CR mimetic SO – reduction of superoxide in aged yeast, primary screen, HTS | S. cerevisiae aged cells, superoxide DHE fluorescence; stronger effect = lower value | superoxide response (% of plate mean), % at 10 µM | 0.18% of 330,000 active | AID 2690, 2010;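 active = superoxide response under a set limit, about three screen SD below normal, cut at about 65% in these data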;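 also: yeast aged for seven days with compound at 30 °C before DHE staining; 100% = average MFI of all compound-treated wells on the plate with controls excluded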
Superoxide pick – superoxide lowering in aged yeast cells, confirmation, cherry picked compounds. 1% of 850 active. superoxide response (% of plate), % at 10 µM. S. cerevisiae aging, superoxide DHE fluorescence; stronger effect = lower value. shares compounds with CR mimetic SO;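 active = superoxide signal below 65% of the plate average of sample wells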;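 also: cells aged with compound for 7 days at 30 degrees C before staining; 100% equals mean DHE fluorescence of all compound wells on the plate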
DHE counter – DHE quenching or ROS scavenging interference in aged yeast, artefact control for yeast caloric restriction mimetic project, S. cerevisiae BY4741, flow cytometry; shares compounds with CR mimetic SO; DHE fluorescence; stronger effect = lower value; fluorescence response, % at 10 µM; 850 tested, under 10 active; AID 435000, 2010;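 active = fluorescence response below 15%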;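 also: percent of the mean fluorescence averaged over all compound wells on the plate; lower means stronger quenching of DHE signal or ROS scavenging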
Active calls of the source: *; i = inactive; · = not tested or not shown. In the library only some 0.41% were active in any assay of this set; here they are far more common.

SMILES	T cell modulator	S1P3 antag	CR mimetic SO	Superoxide pick	DHE counter
O=C1COc2ccc3ccccc3c21	118	·	118	·	·
COc1ccccc1-c1noc(-c2ccccc2)n1	234	5	101	·	·
CCCCn1c(N)c(N(CC(C)C)C(=O)c2ccc(C)o2)c(=O)[nH]c1=O	239	·	90	·	·
COc1ccc([N+](=O)[O-])cc1N(CC(O)CN(C)C)S(=O)(=O)c1ccccc1 (stereo not given)	160	-10	54*	105	111
COc1cc(C(=O)NCCCN2CCCC2=O)cc(Br)c1OCc1ccccc1	364	·	104	·	·
Cc1ccc(-c2ccc(S(=O)(=O)N3CCCC3)cc2)cc1	199	-16	74	·	·
COc1nc(N(C)C)nc(N(C#N)CCOC(C)=O)n1	191	-22	64*	113	104
COc1c(C)cc(S(=O)(=O)N2CCOCC2)c(C)c1C	376	-8	91	·	·
Cc1cc(NC(=O)CN2C(=O)NC(CC(C)C)C2=O)ccc1Br (stereo not given)	140	·	98	·	·
CCCCn1nc(C(=O)Nc2ccc3c(c2)OCCO3)c2ccccc2c1=O	i	·	87	·	·
Cc1ccccc1-c1nc(CS(=O)(=O)CC(=O)NCCCN2CCOCC2)c(C)o1	248	·	103	·	·
CN(C(=O)COC(=O)c1cccc(S(=O)(=O)N2CCCCCC2)c1)C1CCS(=O)(=O)C1 (stereo not given)	345	·	104	·	·
CCOC(=O)c1c(C)[nH]c(C(=O)N(C)CC(=O)Nc2ccc(OC)cc2)c1C	352	·	95	·	·
O=C(Nc1cccc(C(F)(F)F)c1)C1CCCCC1	378	·	111	·	·
COc1ccccc1N1CCN(CC(=O)Nc2cc(F)ccc2C)CC1	195	·	105	·	·
CC(=O)N1CCC(C(=O)Nc2cc(C)cc(C)c2)CC1	688	-2	61*	103	91
O=C(CN1CCN(c2ccccn2)CC1)Nc1cc(C(F)(F)F)ccc1Cl	240	-18	97	107	133
COc1ccc(CC(=O)Nc2nc(-c3cccnc3)cs2)cc1	160	-5	63*	98	108
O=C(NCCc1cccc(Cl)c1)C1CCC(=O)N(Cc2ccc(Cl)cc2)C1 (stereo not given)	284	·	90	·	·
O=C(OCc1nc2ccsc2c(=O)[nH]1)c1ccc(Cl)s1	295	·	122	·	·
O=C(NCc1ccc(F)cc1)c1noc2c1CCCC2	398	-19	130	·	·
O=C(NCCCc1ccccc1)c1cnc2n(c1=O)CCS2	431	7	105	·	·
CCn1c(SCc2ccccc2F)nnc1-c1ccncc1	404	·	99	·	·
COc1ccccc1-c1sc2ccccc2c1-c1ccccc1OC	337	·	94	·	·
O=C(/C=C/c1ccccc1)Nc1cc(S(=O)(=O)N2CCOCC2)ccc1N1CCCC1	264	6	99	·	·
SMILES	T cell modulator	S1P3 antag	CR mimetic SO	Superoxide pick	DHE counter
COc1ccc(NC(=O)Cc2nnc(SCC(=O)c3ccc(F)cc3)n2C)cc1	300	·	98	·	·
COc1ccc(CCNC(=O)CSCC(=O)Nc2cc(S(C)(=O)=O)ccc2Cl)cc1	226	·	113	·	·
COc1cc(C)c(S(=O)(=O)N2CCCC2)cc1C(C)C	470	5	91	92	90
Cc1cccc(NC(=O)CCC2CCN(C(=O)C3CC=CCC3)CC2)c1 (stereo not given)	212	·	108	·	·
Cc1ccc(-n2c(-c3cccc(C)c3)n[nH]c2=S)cc1	196	·	125	·	·
CCCOC(=O)CSc1nnc(-c2ccc(Cl)cc2Cl)o1	586	-51	99	101	88
Cc1ccc(C)c(S(=O)(=O)N2CCN(C(=O)CCCc3c[nH]c4ccccc34)CC2)c1	448	·	113	·	·
Cc1cccn2c(=O)c3cc(C(=O)NCc4ccco4)c(=N)n(C(C)C)c3nc12	200	·	64*	100	113
O=C(COC(=O)/C=C/c1cccc(Br)c1)Nc1cccc(S(=O)(=O)NC2=NCCC2)c1	178	·	96	·	·
NS(=O)(=O)c1ccc(S(=O)(=O)c2ccccc2)nc1	246	·	64*	83	90
CC(C)NC(=O)CSc1nnc2sc3ccccc3n12	406	-9	106	·	·
COc1ccc(C(=O)N2CCN(c3ccccc3OC)CC2)cc1	474	8	109	97	91
Cc1ccc(C)c(S(=O)(=O)Nc2ccc(O)cc2)c1	394	15	92	108	111
O=C(NCc1ccccc1F)C12CC3CC(CC(C3)C1)C2	614	·	104	·	·

Assay outcomes (PubChem BioAssay)
